Assay outcomes deposited in PubChem by Johns Hopkins Ion Channel Center.
TRPC4 act – activators of mouse TRPC4 channel, primary screen, Fluo4 calcium, HEK293 TRPC4beta/mu-opioid cells; 0.49% of 310,000 active; Fluo4 calcium fluorescence; active compounds read high; Short transient receptor potential channel 4 (Mus musculus), Q9QUQ5; B-score at 10 µM;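 active = B-score above 5 SD of library B-scores, and initial fluorescence ratio not above library mean plus 5 SD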;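 also: positive B-score marks a calcium rise read as TRPC4 activation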
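Assay system: HEK293 cells stably co-expressing mouse TRPC4beta and mu-opioid receptor / Timing: Fluo4 dye loading 45 min at room temperature, 110 s recording / Signal: Fluo4 calcium-sensitive dye fluorescence, kinetic, 1 Hz baseline / Read-out: integrated baseline-normalised fluorescence ratio, converted to per-well B score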
TRPC6 inh – mouse TRPC6 channel inhibitors, primary screen, cell-based, HEK293, membrane potential dye; Short transient receptor potential channel 6 (Mus musculus), Q61143; ACh-evoked depolarization; active compounds read low; B-score at 10 µM; 1.1% of 310,000 active;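 active = B-score under library mean minus 3 SD, initial fluorescence not abnormally high, positive integrated signal ratio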;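 also: B-score derived from integrated fluorescence ratio over the kinetic read; more negative B-score means stronger inhibition of depolarization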
Target sequence (Q61143 whole entry, looked up): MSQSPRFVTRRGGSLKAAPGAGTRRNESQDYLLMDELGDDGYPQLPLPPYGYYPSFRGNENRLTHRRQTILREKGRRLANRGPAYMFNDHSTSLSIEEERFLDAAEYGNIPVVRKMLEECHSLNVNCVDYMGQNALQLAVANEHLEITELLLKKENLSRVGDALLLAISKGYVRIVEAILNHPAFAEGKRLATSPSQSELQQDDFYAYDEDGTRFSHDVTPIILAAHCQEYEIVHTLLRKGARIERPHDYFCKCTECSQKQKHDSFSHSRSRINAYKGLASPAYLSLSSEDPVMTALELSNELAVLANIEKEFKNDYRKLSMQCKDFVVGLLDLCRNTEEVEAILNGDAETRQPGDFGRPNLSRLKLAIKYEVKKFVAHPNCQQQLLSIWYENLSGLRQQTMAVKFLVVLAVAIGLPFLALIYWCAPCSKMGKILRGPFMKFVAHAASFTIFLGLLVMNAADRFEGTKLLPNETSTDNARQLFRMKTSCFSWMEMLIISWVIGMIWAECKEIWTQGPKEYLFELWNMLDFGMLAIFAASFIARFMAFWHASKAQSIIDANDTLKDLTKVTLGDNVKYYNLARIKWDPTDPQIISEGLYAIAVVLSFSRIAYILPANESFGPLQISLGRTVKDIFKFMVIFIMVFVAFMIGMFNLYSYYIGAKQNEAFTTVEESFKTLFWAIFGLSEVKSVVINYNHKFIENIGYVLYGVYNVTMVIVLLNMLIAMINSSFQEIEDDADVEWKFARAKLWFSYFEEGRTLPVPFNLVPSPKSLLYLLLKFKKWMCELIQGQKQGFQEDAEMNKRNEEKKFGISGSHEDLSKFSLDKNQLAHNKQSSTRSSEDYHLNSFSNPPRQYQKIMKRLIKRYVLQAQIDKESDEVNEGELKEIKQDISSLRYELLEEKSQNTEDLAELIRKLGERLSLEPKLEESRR
TRPC6 act – mouse TRPC6 channel activators, primary screen, cell-based, HEK293, membrane potential dye; Short transient receptor potential channel 6 (Mus musculus), Q61143; HEK293-TRPC6 membrane potential dye fluorescence; active compounds read high; B-score at 10 µM; 0.13% of 310,000 active; AID 2550, 2010;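 active = B-score of the integrated fluorescence ratio above library mean plus 3 SD, and starting fluorescence ratio within library mean plus 5 SD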;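 also: higher score means more depolarization so channel activation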
TRPC4 block – inhibitors of mouse TRPC4 channel, primary screen, Fluo4 calcium, HEK293 TRPC4beta/mu-opioid cells; Short transient receptor potential channel 4 (Mus musculus), Q9QUQ5; DAMGO-evoked Fluo4 calcium flux; active compounds read low; B-score at 10 µM; 0.39% of 300,000 active; AID 2247, 2010;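 active = B-score over 3 SD under the library average, no early fluorescence shift, positive overall ratio signal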
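Signal: kinetic Fluo4 fluorescence imaging of calcium influx. Material: stable TRPC4beta/mu-opioid receptor HEK293 cells. Probe or stimulus: DAMGO in two steps, submaximal then maximal.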
TRPC4 PAM – positive allosteric modulators of TRPC4, primary screen, cell-based, mouse TRPC4beta, HEK293 mu-opioid, Fluo-4 calcium; Short transient receptor potential channel 4 (Mus musculus), Q9QUQ5; DAMGO EC20, Fluo-4 Ca2+ flux; active compounds read high; B-score at 10 µM; 0.42% of 310,000 active; AID 2227, 2009;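 active = B-score of calcium response area above 5 SD of library B-scores, with initial fluorescence ratio within 5 SD of library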;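 also: B-score of integrated fluorescence ratio over time as area under calcium response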
Numbers without * were called inactive; i = inactive; x = not tested or not shown. This is a sample that favours compounds with a hit; in the whole collection about 2.3% have one here.

SMILES	TRPC4 act	TRPC6 inh	TRPC6 act	TRPC4 block	TRPC4 PAM
Cc1ccc(NC(=O)CNc2ccccc2CN(C)C2CCCCC2)cc1	i	i	i	-6*	i
CCOc1cc(/C=C2\N=C(SCC)SC2=O)cc([N+](=O)[O-])c1OC(C)=O	i	i	i	i	i
O=C(CCS(=O)(=O)c1ccccc1)NCCS(=O)(=O)c1ccccc1	i	i	i	i	i
CC1(C)CC(NCCN2CCN(C3=CC(=C(C#N)C#N)CC(C)(C)C3)CC2)=CC(=C(C#N)C#N)C1	55*	i	i	x	i
CCCc1[nH]nc2c1C(Cc1ccccc1)C(C#N)=C(N)O2 (stereo not given)	i	i	i	i	i
CC(Sc1nnnn1-c1ccccc1)C(=O)Nc1ccccc1-c1ccccc1 (stereo not given)	i	i	i	i	i
Cc1ccn(CC(=O)N2CCCC(N3CCN(Cc4ccc5c(c4)OCO5)CC3)C2)n1 (stereo not given)	i	i	i	i	i
CCCN(CCC)CCCOC(=O)c1ccc(Cl)cc1Cl	i	i	i	i	i
CCN(CC)CCCNC(=O)Cn1cnc2ccc(S(=O)(=O)N3CCC(C)CC3)cc2c1=O	i	i	i	i	12*
CCOc1cc(CNC2CCCC2)cc(Cl)c1OCc1ccccc1	i	i	i	-6*	i
Cc1ccc2c(C)c(C(=O)N3CCCCC3CO)oc2c1C (stereo not given)	i	i	i	i	i
N=C(N)SCc1ccccn1	i	i	i	i	38*
COc1cccc(CN2CC(C(=O)N(C)C3CCOCC3)CCC2=O)c1 (stereo not given)	i	i	i	i	i
Cc1ccccc1N/N=C/c1c(C)nc2ccccn12	i	i	i	i	i
CCOc1cc(CNCC(C)C)cc(Cl)c1OCc1ccccc1	i	i	i	i	i
O=S(=O)(c1cccs1)N1CCN(c2ccnc3cc(Cl)ccc23)CC1	i	i	i	i	11*
Cn1c(/N=C/c2ccccc2[N+](=O)[O-])nc2ccccc21	i	i	i	i	15*
CC(=O)Nc1ccc(S(=O)(=O)Nc2nc3ccc(C)cc3s2)cc1	i	i	i	-5*	i
Cc1ccc(OCC(=O)NNC(=S)NC(=O)C2CCCCC2)c(C)c1	54*	i	i	i	i
CCOc1cc(C=O)cc(Br)c1OCC(=O)NCCc1ccccc1	i	i	i	i	i
CCN(Cc1nc(-c2ccc(OC)cc2)no1)C(=O)c1ccoc1C	i	i	i	i	i
O=C(CC1C(=O)NCCN1Cc1ccccc1C(F)(F)F)NCCc1ccccn1 (stereo not given)	116*	i	i	i	i
C#CC[N+](C)(C)CCCCCCCCCC	i	i	i	i	i
N=c1c(C(=O)NC2CCCC2)cc2c(=O)n3ccccc3nc2n1CCN1CCOCC1	i	i	i	i	i
CC(=O)c1cccc(NC(=O)c2ccc(C(=O)Nc3cccc(C(C)=O)c3)nc2)c1	i	i	i	i	i
CCn1c(NCc2c[nH]c3ccccc23)nc2ccccc21	i	i	i	-8*	i
COc1ccc(OC)c(S(=O)(=O)Nc2ccc3c(c2)N(C(C)=O)CCC3)c1	i	i	i	i	14*
O=C(Nc1ccccc1)N1CCCC(c2nc(-c3cccs3)no2)C1 (stereo not given)	47*	i	i	i	i
